# Data taken from ChEMBL document CHEMBL3352199, “Biological evaluation of halogenated thiazolo[3,2-a]pyrimidin-3-one carboxylic acid derivatives targeting the YycG histidine kinase” (Eur J Med Chem, 2014).
# pIC50: −log10 of the molar value. Activity calls are given as the source filed them.
# System: Staphylococcus epidermidis
# Assay: Antimicrobial activity against Staphylococcus epidermidis ATCC 35984 after 12 to 16 hrs by broth micro-dilution method
# Type: functional
# Settings: not given
# Method in brief: (§1)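 Broth micro-dilution in tubes per CLSI. Serial twofold dilutions in Mueller-Hinton broth, top final concentration 200. The inoculum was 6 h cultures adjusted to 0.5 McFarland. Incubated 37 °C 12–16 h. MIC is the lowest concentration with no visible growth by eye. Growth control (no drug) and sterility control (uninoculated broth) were included.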
row,Structure (SMILES),MIC
1,CCOC(=O)C1=C(c2ccccc2)N=c2s/c(=C\c3ccc(-c4cccc(C(=O)O)c4)o3)c(=O)n2C1c1ccc(F)cc1 (stereo not drawn),6.25 µM
2,O=C(O)c1cccc(-c2ccc(/C=c3\sc4n(c3=O)C(c3ccc(F)cc3)C=C(c3ccccc3)N=4)o2)c1 (stereo not drawn),6.25 µM
3,CCOC(=O)C1=C(c2ccccc2)N=c2s/c(=C\c3ccc(-c4ccc(C(=O)O)cc4)o3)c(=O)n2C1c1ccc(OC)cc1 (stereo not drawn),6.25 µM
4,CCOC(=O)C1=C(c2ccccc2)N=c2s/c(=C\c3ccc(OCC(=O)O)c(OC)c3)c(=O)n2C1c1ccc(Cl)cc1 (stereo not drawn),200 µM
5,CCOC(=O)C1=C(C)N=c2s/c(=C\c3ccc(-c4cccc(C(=O)O)c4)o3)c(=O)n2C1c1ccc(OC)cc1 (stereo not drawn),6.25 µM
6,CCOC(=O)C1=C(C)N=c2s/c(=C\c3ccc(OCC(=O)O)cc3)c(=O)n2C1c1ccc(OC)cc1 (stereo not drawn),50 µM
7,CCOC(=O)C1=C(c2ccccc2)N=c2s/c(=C\c3ccc(-c4cccc(C(=O)O)c4)o3)c(=O)n2C1c1ccc(Cl)cc1 (stereo not drawn),1.56 µM
8,CCOC(=O)C1=C(c2ccccc2)N=c2s/c(=C\c3ccc(OCC(=O)O)cc3)c(=O)n2C1c1ccc(Cl)cc1 (stereo not drawn),3.12 µM
9,O=C(O)c1cccc(-c2ccc(/C=c3\sc4n(c3=O)C(c3ccc(Cl)cc3)C=C(c3ccccc3)N=4)o2)c1 (stereo not drawn),1.56 µM
10,CCOC(=O)C1=C(C)N=c2s/c(=C\c3ccc(OCC(=O)O)c(OC)c3)c(=O)n2C1c1ccc(OC)cc1 (stereo not drawn),50 µM

# System: Staphylococcus epidermidis
# Assay: Antimicrobial activity against Staphylococcus epidermidis ATCC 12228 after 12 to 16 hrs by broth micro-dilution method
# Type: functional
# Settings: not given
# Method in brief: as §1
row,Structure (SMILES),MIC
1,CCOC(=O)C1=C(c2ccccc2)N=c2s/c(=C\c3ccc(-c4cccc(C(=O)O)c4)o3)c(=O)n2C1c1ccc(F)cc1 (stereo not drawn),3.12 µM
2,O=C(O)c1cccc(-c2ccc(/C=c3\sc4n(c3=O)C(c3ccc(F)cc3)C=C(c3ccccc3)N=4)o2)c1 (stereo not drawn),3.12 µM
3,CCOC(=O)C1=C(c2ccccc2)N=c2s/c(=C\c3ccc(-c4ccc(C(=O)O)cc4)o3)c(=O)n2C1c1ccc(OC)cc1 (stereo not drawn),6.25 µM
4,CCOC(=O)C1=C(c2ccccc2)N=c2s/c(=C\c3ccc(OCC(=O)O)c(OC)c3)c(=O)n2C1c1ccc(Cl)cc1 (stereo not drawn),200 µM
5,CCOC(=O)C1=C(C)N=c2s/c(=C\c3ccc(OCC(=O)O)cc3)c(=O)n2C1c1ccc(OC)cc1 (stereo not drawn),50 µM
6,CCOC(=O)C1=C(c2ccccc2)N=c2s/c(=C\c3ccc(-c4cccc(C(=O)O)c4)o3)c(=O)n2C1c1ccc(Cl)cc1 (stereo not drawn),3.12 µM
7,CCOC(=O)C1=C(c2ccccc2)N=c2s/c(=C\c3ccc(OCC(=O)O)cc3)c(=O)n2C1c1ccc(Cl)cc1 (stereo not drawn),3.12 µM
8,O=C(O)c1cccc(-c2ccc(/C=c3\sc4n(c3=O)C(c3ccc(Cl)cc3)C=C(c3ccccc3)N=4)o2)c1 (stereo not drawn),6.25 µM
9,CCOC(=O)C1=C(C)N=c2s/c(=C\c3ccc(OCC(=O)O)c(OC)c3)c(=O)n2C1c1ccc(OC)cc1 (stereo not drawn),50 µM

# System: Staphylococcus aureus
# Assay: Antimicrobial activity against Staphylococcus aureus ATCC 25923 after 12 to 16 hrs by broth micro-dilution method
# Type: functional
# Settings: not given
# Method in brief: as §1
row,Structure (SMILES),MIC
1,CCOC(=O)C1=C(c2ccccc2)N=c2s/c(=C\c3ccc(-c4cccc(C(=O)O)c4)o3)c(=O)n2C1c1ccc(F)cc1 (stereo not drawn),6.25 µM
2,O=C(O)c1cccc(-c2ccc(/C=c3\sc4n(c3=O)C(c3ccc(F)cc3)C=C(c3ccccc3)N=4)o2)c1 (stereo not drawn),6.25 µM
3,CCOC(=O)C1=C(c2ccccc2)N=c2s/c(=C\c3ccc(-c4cccc(C(=O)O)c4)o3)c(=O)n2C1c1ccc(Cl)cc1 (stereo not drawn),6.25 µM
4,O=C(O)c1cccc(-c2ccc(/C=c3\sc4n(c3=O)C(c3ccc(Cl)cc3)C=C(c3ccccc3)N=4)o2)c1 (stereo not drawn),3.12 µM

# System: Escherichia coli
# Assay: Antimicrobial activity against Escherichia coli ATCC 25922 after 12 to 16 hrs by broth micro-dilution method
# Type: functional
# Settings: not given
# Method in brief: as §1
row,Structure (SMILES),MIC
1,CCOC(=O)C1=C(c2ccccc2)N=c2s/c(=C\c3ccc(-c4cccc(C(=O)O)c4)o3)c(=O)n2C1c1ccc(F)cc1 (stereo not drawn),> 200 µM
2,O=C(O)c1cccc(-c2ccc(/C=c3\sc4n(c3=O)C(c3ccc(F)cc3)C=C(c3ccccc3)N=4)o2)c1 (stereo not drawn),> 200 µM
3,CCOC(=O)C1=C(c2ccccc2)N=c2s/c(=C\c3ccc(-c4ccc(C(=O)O)cc4)o3)c(=O)n2C1c1ccc(OC)cc1 (stereo not drawn),> 200 µM
4,CCOC(=O)C1=C(c2ccccc2)N=c2s/c(=C\c3ccc(OCC(=O)O)c(OC)c3)c(=O)n2C1c1ccc(Cl)cc1 (stereo not drawn),> 200 µM
5,CCOC(=O)C1=C(C)N=c2s/c(=C\c3ccc(-c4cccc(C(=O)O)c4)o3)c(=O)n2C1c1ccc(OC)cc1 (stereo not drawn),> 200 µM
6,CCOC(=O)C1=C(C)N=c2s/c(=C\c3ccc(OCC(=O)O)cc3)c(=O)n2C1c1ccc(OC)cc1 (stereo not drawn),> 200 µM
7,CCOC(=O)C1=C(c2ccccc2)N=c2s/c(=C\c3ccc(-c4cccc(C(=O)O)c4)o3)c(=O)n2C1c1ccc(Cl)cc1 (stereo not drawn),> 200 µM
8,CCOC(=O)C1=C(c2ccccc2)N=c2s/c(=C\c3ccc(OCC(=O)O)cc3)c(=O)n2C1c1ccc(Cl)cc1 (stereo not drawn),> 200 µM
9,O=C(O)c1cccc(-c2ccc(/C=c3\sc4n(c3=O)C(c3ccc(Cl)cc3)C=C(c3ccccc3)N=4)o2)c1 (stereo not drawn),> 200 µM
10,CCOC(=O)C1=C(C)N=c2s/c(=C\c3ccc(OCC(=O)O)c(OC)c3)c(=O)n2C1c1ccc(OC)cc1 (stereo not drawn),> 200 µM

# System: Shigella flexneri
# Assay: Antimicrobial activity against Shigella flexneri 301 after 12 to 16 hrs by broth micro-dilution method
# Type: functional
# Settings: not given
# Method in brief: as §1
row,Structure (SMILES),MIC
1,CCOC(=O)C1=C(c2ccccc2)N=c2s/c(=C\c3ccc(-c4cccc(C(=O)O)c4)o3)c(=O)n2C1c1ccc(F)cc1 (stereo not drawn),> 200 µM
2,O=C(O)c1cccc(-c2ccc(/C=c3\sc4n(c3=O)C(c3ccc(F)cc3)C=C(c3ccccc3)N=4)o2)c1 (stereo not drawn),> 200 µM
3,CCOC(=O)C1=C(c2ccccc2)N=c2s/c(=C\c3ccc(-c4ccc(C(=O)O)cc4)o3)c(=O)n2C1c1ccc(OC)cc1 (stereo not drawn),> 200 µM
4,CCOC(=O)C1=C(c2ccccc2)N=c2s/c(=C\c3ccc(OCC(=O)O)c(OC)c3)c(=O)n2C1c1ccc(Cl)cc1 (stereo not drawn),> 200 µM
5,CCOC(=O)C1=C(C)N=c2s/c(=C\c3ccc(-c4cccc(C(=O)O)c4)o3)c(=O)n2C1c1ccc(OC)cc1 (stereo not drawn),> 200 µM
6,CCOC(=O)C1=C(C)N=c2s/c(=C\c3ccc(OCC(=O)O)cc3)c(=O)n2C1c1ccc(OC)cc1 (stereo not drawn),> 200 µM
7,CCOC(=O)C1=C(c2ccccc2)N=c2s/c(=C\c3ccc(-c4cccc(C(=O)O)c4)o3)c(=O)n2C1c1ccc(Cl)cc1 (stereo not drawn),> 200 µM
8,CCOC(=O)C1=C(c2ccccc2)N=c2s/c(=C\c3ccc(OCC(=O)O)cc3)c(=O)n2C1c1ccc(Cl)cc1 (stereo not drawn),> 200 µM
9,O=C(O)c1cccc(-c2ccc(/C=c3\sc4n(c3=O)C(c3ccc(Cl)cc3)C=C(c3ccccc3)N=4)o2)c1 (stereo not drawn),> 200 µM
10,CCOC(=O)C1=C(C)N=c2s/c(=C\c3ccc(OCC(=O)O)c(OC)c3)c(=O)n2C1c1ccc(OC)cc1 (stereo not drawn),> 200 µM

# System: Staphylococcus epidermidis
# Assay: Antibiofilm activity against Staphylococcus epidermidis ATCC 35984 at 50 uM after 18 hrs by crystal violet staining method
# Type: functional, organism-based
# Settings: not given
# Method in brief: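 S. epidermidis ATCC35984 suspension seeded in microtiter wells, 37 °C 6 h to form young biofilm. PBS-washed ×4, then fresh TSB with graded compound dilutions, 37 °C 18 h. Washed, methanol-fixed 15 min, air-dried, crystal violet stained, OD570 read. Cut-off ODc = mean OD570 of negative control + 3×SD (0.28); triplicate.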
row,Structure (SMILES),Activity
1,CCOC(=O)C1=C(c2ccccc2)N=c2s/c(=C\c3ccc(-c4cccc(C(=O)O)c4)o3)c(=O)n2C1c1ccc(F)cc1 (stereo not drawn),Active
2,O=C(O)c1cccc(-c2ccc(/C=c3\sc4n(c3=O)C(c3ccc(F)cc3)C=C(c3ccccc3)N=4)o2)c1 (stereo not drawn),Active
3,CCOC(=O)C1=C(c2ccccc2)N=c2s/c(=C\c3ccc(-c4ccc(C(=O)O)cc4)o3)c(=O)n2C1c1ccc(OC)cc1 (stereo not drawn),inactive
4,CCOC(=O)C1=C(c2ccccc2)N=c2s/c(=C\c3ccc(OCC(=O)O)c(OC)c3)c(=O)n2C1c1ccc(Cl)cc1 (stereo not drawn),inactive
5,CCOC(=O)C1=C(C)N=c2s/c(=C\c3ccc(-c4cccc(C(=O)O)c4)o3)c(=O)n2C1c1ccc(OC)cc1 (stereo not drawn),inactive
6,CCOC(=O)C1=C(C)N=c2s/c(=C\c3ccc(OCC(=O)O)cc3)c(=O)n2C1c1ccc(OC)cc1 (stereo not drawn),inactive
7,CCOC(=O)C1=C(c2ccccc2)N=c2s/c(=C\c3ccc(-c4cccc(C(=O)O)c4)o3)c(=O)n2C1c1ccc(Cl)cc1 (stereo not drawn),Active
8,CCOC(=O)C1=C(c2ccccc2)N=c2s/c(=C\c3ccc(OCC(=O)O)cc3)c(=O)n2C1c1ccc(Cl)cc1 (stereo not drawn),inactive
9,O=C(O)c1cccc(-c2ccc(/C=c3\sc4n(c3=O)C(c3ccc(Cl)cc3)C=C(c3ccccc3)N=4)o2)c1 (stereo not drawn),Active
10,CCOC(=O)C1=C(C)N=c2s/c(=C\c3ccc(OCC(=O)O)c(OC)c3)c(=O)n2C1c1ccc(OC)cc1 (stereo not drawn),inactive

# System: not listed separately
# Assay: Hemolytic activity in human erythrocytes at 100 uM after 1 hr by spectrophotometry
# Type: ADME, cell-based
# Settings: erythrocyte, 50 µM, in the assay text read “50 uM” for “100 uM”
# Method in brief: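 Healthy human erythrocytes exposed to compounds. After incubation, centrifuged at 350 × g for 10 min, and hemolysis read as supernatant absorbance at 570 nm. DMSO (0.1%) served as negative control and Triton X-100 (1%) as positive control.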
row,Structure (SMILES),Activity
1,CCOC(=O)C1=C(c2ccccc2)N=c2s/c(=C\c3ccc(-c4cccc(C(=O)O)c4)o3)c(=O)n2C1c1ccc(F)cc1 (stereo not drawn),Non-toxic
2,O=C(O)c1cccc(-c2ccc(/C=c3\sc4n(c3=O)C(c3ccc(F)cc3)C=C(c3ccccc3)N=4)o2)c1 (stereo not drawn),Non-toxic
3,CCOC(=O)C1=C(c2ccccc2)N=c2s/c(=C\c3ccc(-c4ccc(C(=O)O)cc4)o3)c(=O)n2C1c1ccc(OC)cc1 (stereo not drawn),Non-toxic
4,CCOC(=O)C1=C(C)N=c2s/c(=C\c3ccc(-c4cccc(C(=O)O)c4)o3)c(=O)n2C1c1ccc(OC)cc1 (stereo not drawn),Non-toxic
5,CCOC(=O)C1=C(C)N=c2s/c(=C\c3ccc(OCC(=O)O)cc3)c(=O)n2C1c1ccc(OC)cc1 (stereo not drawn),Non-toxic
6,CCOC(=O)C1=C(c2ccccc2)N=c2s/c(=C\c3ccc(-c4cccc(C(=O)O)c4)o3)c(=O)n2C1c1ccc(Cl)cc1 (stereo not drawn),Non-toxic
7,CCOC(=O)C1=C(c2ccccc2)N=c2s/c(=C\c3ccc(OCC(=O)O)cc3)c(=O)n2C1c1ccc(Cl)cc1 (stereo not drawn),Non-toxic
8,O=C(O)c1cccc(-c2ccc(/C=c3\sc4n(c3=O)C(c3ccc(Cl)cc3)C=C(c3ccccc3)N=4)o2)c1 (stereo not drawn),Non-toxic

# System: not listed separately
# Assay: Inhibition of recombinant YycG kinase HK domain autophosphorylation activity (unknown origin) expressed in Escherichia coli BL21 (DE3) preincubated for 30 mins by ATP-Luminescence assay
# Settings: not given
# Method in brief: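 YycG HATPase_c + HisKA domains, expressed in E. coli BL21(DE3), purified on Ni-NTA. Protein at 0.13 mmol/L pre-incubated with serial compound dilutions in 40 mmol/L Tris pH 8.0, 20 mmol/L MgCl₂, 0.1 mg/mL BSA, 25 °C 30 min. ATP 4 mmol/L added, 30 min at 25 °C. Remaining ATP measured by Kinase-Glo luminescence. IC50 fitted from phosphorylation-inhibition rates.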
row,Structure (SMILES),pIC50
1,CCOC(=O)C1=C(c2ccccc2)N=c2s/c(=C\c3ccc(-c4cccc(C(=O)O)c4)o3)c(=O)n2C1c1ccc(Cl)cc1 (stereo not drawn),4.90
2,O=C(O)c1cccc(-c2ccc(/C=c3\sc4n(c3=O)C(c3ccc(Cl)cc3)C=C(c3ccccc3)N=4)o2)c1 (stereo not drawn),4.25
